Assay results taken from ChEMBL document CHEMBL3124885, “Discovery of 7-tetrahydropyran-2-yl chromans: β-site amyloid precursor protein cleaving enzyme 1 (BACE1) inhibitors that reduce amyloid β-protein (Aβ) in the central nervous system” (J Med Chem, 2014).
≈ marks a conversion by molar mass, not a printed value.

Assays:
[1] = Fraction unbound in Hartley guinea pig brain at 60 mg/kg, po measured at 3 hrs; format: ADME, organism-based, Cavia porcellus; design: dose 60 mg/kg, route oral; details: in vivo
[2] = Drug uptake in Hartley guinea pig CSF at 60 mg/kg, po measured at 8 hrs; format: ADME, organism-based, Cavia porcellus, Cerebrospinal fluid; design: dose 60 mg/kg, route oral; details: read-out: Drug uptake
Summary of the method: (§1)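 Male Hartley guinea pigs, oral dosing (CMC/Tween/citrate suspension or PEG/EtOH/H₂O solution), six or eight animals per cohort; CSF drug concentration (nM) measured at each time point.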

[3] = Unbound plasma concentration in Hartley guinea pig at 60 mg/kg, po measured at 3 hrs; format: ADME, organism-based, Cavia porcellus; design: dose 60 mg/kg, route oral; details: in vivo
Summary of the method: (§2)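 Male Hartley guinea pigs were dosed orally at 30, 60 or 100 mg/kg, with six or eight animals per cohort. The vehicle was either a suspension in 1% CMC/0.5% Tween/5 mM citrate in H₂O or a 40/10/50 PEG/EtOH/H₂O solution, depending on compound. Unbound plasma concentration was sampled at 1–12 h post-dose alongside brain, CSF and CSF Aβ₁₋₄₀.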

[4] = Drug uptake in Sprague-Dawley rat CSF at 60 mg/kg, po measured at 12 hrs; format: ADME, organism-based, Cerebrospinal fluid; design: dose 60 mg/kg, route oral; details: read-out: Drug uptake
Summary of the method: (§3)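 Male Sprague−Dawley rats dosed orally at 60 mg/kg in 1% CMC/0.5% Tween/5 mM citrate in H₂O; CSF compound concentration (nM) at 1–12 h.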

[5] = Ratio of unbound drug level in brain to plasma in Hartley guinea pig at 30 mg/kg, po measured at 3 hrs; format: ADME, organism-based, Cavia porcellus; design: dose 30 mg/kg, route oral; details: brain and plasma (unbound), read-out: K(p,uu,brain)
Summary of the method: (§4)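 Male Hartley guinea pigs given single oral doses of 30, 60 or 100 mg/kg in 1% CMC/0.5% Tween/5 mM citrate in H₂O, 6–8 animals per cohort. Plasma, brain and CSF sampled at 1–12 h; free brain to free plasma ratio computed.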

[6] = Intrinsic clearance in Sprague-Dawley rat hepatocytes at 2 uM after 60 to 120 mins; format: ADME, cell-based, Hepatocyte; details: read-out: CLH
Plasma [7] = assay: Unbound plasma concentration in cynomolgus monkey at 0.5 mg/kg, iv and 100 mg/kg, po measured at 2 hrs; format: ADME, organism-based, Macaca fascicularis; details: in vivo
Summary of the method: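 Female cynomolgus monkeys, three per dosing route, received 0.5 mg/kg iv and 100 mg/kg po. Unbound plasma concentration was reported at 2 h and 4 h post-dose.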

[8] = Fraction unbound in Hartley guinea pig brain at 30 mg/kg, po measured at 3 hrs; format: ADME, organism-based, Cavia porcellus; design: dose 30 mg/kg, route oral; details: in vivo
[9] = Fraction unbound in Hartley guinea pig brain at 60 mg/kg, po measured at 12 hrs; format: ADME, organism-based, Cavia porcellus; design: dose 60 mg/kg, route oral; details: in vivo
[10] = Ratio of unbound drug level in brain to plasma in Sprague-Dawley rat at 60 mg/kg, po measured at 12 hrs; format: ADME, organism-based; design: dose 60 mg/kg, route oral; details: brain and plasma (unbound), read-out: K(p,uu,brain)
Summary of the method: (§5)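 Male Sprague–Dawley rats dosed 60 mg/kg po in 1% CMC/0.5% Tween/5 mM citrate in H₂O; plasma, brain and CSF taken at 1, 3, 5, 8 and 12 h; unbound plasma and brain levels and their ratio determined.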

Brain [11] = assay: Fraction unbound in Sprague-Dawley rat brain at 60 mg/kg, po measured at 8 hrs; format: ADME, organism-based; design: dose 60 mg/kg, route oral; details: in vivo; summary of the method: as §5
Cynomolgus monkey = assay: Hepatic clearance in cynomolgus monkey at 0.5 mg/kg, iv; format: ADME, organism-based, Macaca fascicularis, Liver; design: dose 0.5 mg/kg, route intravenous; details: in vivo
Plasma [12] = assay: Unbound plasma concentration in Sprague-Dawley rat at 60 mg/kg, po measured at 3 hrs; format: ADME, organism-based; design: dose 60 mg/kg, route oral; details: in vivo
Summary of the method: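 Male Sprague-Dawley rats were given a single 60 mg/kg oral dose in 1% CMC/0.5% Tween/5 mM citrate in H₂O. Free plasma concentration was determined at 1, 3, 5, 8 and 12 h. Brain, CSF and CSF Aβ₁₋₄₀ were sampled at the same times.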

[13] = Drug uptake in Sprague-Dawley rat CSF at 60 mg/kg, po measured at 5 hrs; format: ADME, organism-based, Cerebrospinal fluid; design: dose 60 mg/kg, route oral; details: read-out: Drug uptake; summary of the method: as §3
[14] = Intrinsic clearance in cynomolgus monkey hepatocytes at 2 uM after 60 to 120 mins; format: ADME, cell-based, Macaca fascicularis, Hepatocyte; details: read-out: CLH
[15] = Ratio of unbound drug level in brain to plasma in Hartley guinea pig at 60 mg/kg, po measured at 5 hrs; format: ADME, organism-based, Cavia porcellus; design: dose 60 mg/kg, route oral; details: brain and plasma (unbound), read-out: K(p,uu,brain); summary of the method: as §4
[16] = Drug uptake in cynomolgus monkey CSF at 0.5 mg/kg, iv and 100 mg/kg, po measured at 2 hrs; format: ADME, organism-based, Macaca fascicularis, Cerebrospinal fluid; details: read-out: Drug uptake
Summary of the method: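 Female cynomolgus monkeys, 3 per dosing route; iv formulation PEG400/EtOH/water (40/10/50) solution; oral suspension in 1% CMC, 0.5% Tween 80, 5 mM citrate buffer; CSF concentration measured.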

[17] = Intrinsic clearance in Hartley guinea pig hepatocytes at 2 uM after 60 to 120 mins; format: ADME, cell-based, Cavia porcellus, Hepatocyte; details: read-out: CLH
[18] = Ratio of unbound drug level in brain to plasma in Sprague-Dawley rat at 60 mg/kg, po measured at 5 hrs; format: ADME, organism-based; design: dose 60 mg/kg, route oral; details: brain and plasma (unbound), read-out: K(p,uu,brain); summary of the method: as §5
[19] = Ratio of unbound drug level in brain to plasma in CD-1 mouse measured at 4 hrs; format: ADME; details: CD-1, mouse, read-out: K(p,uu,brain)
Summary of the method: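 Male CD-1 mice given 10 mg/kg po, 3 per cohort; plasma and brain collected at 1 and 4 h. Free brain/plasma ratio from unbound concentrations; coverage ratio = free brain concentration divided by HEK293 Aβ₁₋₄₀ cell IC50.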

Cavia porcellus = assay: Hepatic clearance in Hartley guinea pig at 3 mg/kg, iv; format: ADME, organism-based, Liver; design: dose 3 mg/kg, route intravenous; details: in vivo
Brain [20] = assay: Fraction unbound in Sprague-Dawley rat brain at 60 mg/kg, po measured at 3 hrs; format: ADME, organism-based; design: dose 60 mg/kg, route oral; details: in vivo; summary of the method: as §5
[21] = Unbound plasma concentration in Hartley guinea pig at 60 mg/kg, po measured at 8 hrs; format: ADME, organism-based, Cavia porcellus; design: dose 60 mg/kg, route oral; details: in vivo; summary of the method: as §2
[22] = Unbound plasma concentration in Hartley guinea pig at 60 mg/kg, po measured at 1 hr; format: ADME, organism-based, Cavia porcellus; design: dose 60 mg/kg, route oral; details: in vivo; summary of the method: as §2
[23] = Drug uptake in Sprague-Dawley rat CSF at 60 mg/kg, po measured at 8 hrs; format: ADME, organism-based, Cerebrospinal fluid; design: dose 60 mg/kg, route oral; details: read-out: Drug uptake; summary of the method: as §3
[24] = Unbound plasma concentration in Hartley guinea pig at 60 mg/kg, po measured at 12 hrs; format: ADME, organism-based, Cavia porcellus; design: dose 60 mg/kg, route oral; details: in vivo; summary of the method: as §2
[25] = Drug uptake in Hartley guinea pig CSF at 60 mg/kg, po measured at 1 hr; format: ADME, organism-based, Cavia porcellus, Cerebrospinal fluid; design: dose 60 mg/kg, route oral; details: read-out: Drug uptake; summary of the method: as §1
[26] = Fraction unbound in Hartley guinea pig brain at 60 mg/kg, po measured at 8 hrs; format: ADME, organism-based, Cavia porcellus; design: dose 60 mg/kg, route oral; details: in vivo
[27] = Unbound plasma concentration in Hartley guinea pig at 100 mg/kg, po measured at 3 hrs; format: ADME, organism-based, Cavia porcellus; design: dose 100 mg/kg, route oral; details: in vivo; summary of the method: as §2
Brain [28] = assay: Fraction unbound in CD-1 mouse brain at 10 mg/kg, po measured at 1 hr; format: ADME, organism-based; design: dose 10 mg/kg, route oral; details: in vivo
Summary of the method: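 Male CD-1 mice, 3 per cohort, dosed 10 mg/kg orally; brains harvested at 1 and 4 h.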

[29] = Intrinsic clearance in CD-1 mouse hepatocytes at 2 uM after 60 to 120 mins; format: ADME, cell-based, Hepatocyte; details: read-out: CLH
[30] = Fraction unbound in Hartley guinea pig brain at 60 mg/kg, po measured at 1 hr; format: ADME, organism-based, Cavia porcellus; design: dose 60 mg/kg, route oral; details: in vivo
Brain [31] = assay: Fraction unbound in Sprague-Dawley rat brain at 60 mg/kg, po measured at 12 hrs; format: ADME, organism-based; design: dose 60 mg/kg, route oral; details: in vivo; summary of the method: as §5
Brain [32] = assay: Fraction unbound in Sprague-Dawley rat brain at 60 mg/kg, po measured at 5 hrs; format: ADME, organism-based; design: dose 60 mg/kg, route oral; details: in vivo; summary of the method: as §5
[33] = Drug uptake in Sprague-Dawley rat CSF at 60 mg/kg, po measured at 1 hr; format: ADME, organism-based, Cerebrospinal fluid; design: dose 60 mg/kg, route oral; details: read-out: Drug uptake; summary of the method: as §3
Brain [34] = assay: Fraction unbound in Sprague-Dawley rat brain at 60 mg/kg, po measured at 1 hr; format: ADME, organism-based; design: dose 60 mg/kg, route oral; details: in vivo; summary of the method: as §5
[35] = Solubility of the compound at pH 7.2; format: physicochemical; details: buffer
[36] = Ratio of unbound drug level in brain to plasma in Hartley guinea pig at 60 mg/kg, po measured at 3 hrs; format: ADME, organism-based, Cavia porcellus; design: dose 60 mg/kg, route oral; details: brain and plasma (unbound), read-out: K(p,uu,brain); summary of the method: as §4
[37] = Ratio of unbound drug level in brain to plasma in Hartley guinea pig at 100 mg/kg, po measured at 3 hrs; format: ADME, organism-based, Cavia porcellus; design: dose 100 mg/kg, route oral; details: brain and plasma (unbound), read-out: K(p,uu,brain); summary of the method: as §4

- Drug uptake(free) [1]: 34 nM
- concentration at 8 h [2]: 1.6 nM
- Cp(f) [3]: 23 nM
- concentration at 12 h [4]: 85 nM
- Kp uu at 3 h [5]: 1.6
- CLint scaled at 2 µM [6]: 35 mL/min/kg
- Cp(f) (Plasma [7]): 3200 nM
- Drug uptake(free) [8]: 9.5 nM
- Drug uptake(free) [9]: 11 nM
- Kp uu at 12 h [10]: 0.048
- Drug uptake(free) (Brain [11]): 84 nM
- CLH (Cynomolgus monkey): 22 mL/min/kg
- Cp(f) (Plasma [12]): 2200 nM
- concentration at 5 h [13]: 200 nM
- CLint scaled at 2 µM [14]: 5.8 mL/min/kg
- Kp uu at 5 h [15]: 1.7
- concentration at 2 h [16]: 110 nM
- CLint scaled at 2 µM [17]: 9.7 mL/min/kg
- Kp uu at 5 h [18]: 0.029
- Kp uu at 4 h [19]: 0.19
- CLH (Cavia porcellus): 110 mL/min/kg
- Drug uptake(free) (Brain [20]): 66 nM
- Cp(f) [21]: < 3 nM
- Cp(f) [22]: 140 nM
- concentration at 8 h [23]: 130 nM
- Cp(f) [24]: < 3 nM
- concentration at 1 h [25]: 69 nM
- Drug uptake(free) [26]: 5.2 nM
- Cp(f) [27]: 38 nM
- Drug uptake(free) (Brain [28]): 24 nM
- CLint scaled at 2 µM [29]: 36 mL/min/kg
- Drug uptake(free) [30]: 19 nM
- Drug uptake(free) (Brain [31]): 46 nM
- Drug uptake(free) (Brain [32]): 79 nM
- concentration at 1 h [33]: 290 nM
- Drug uptake(free) (Brain [34]): 68 nM
- solubility [35]: 220 µg/mL (≈ 575 µM)
- Kp uu at 3 h [36]: 1.5
- Kp uu at 3 h [37]: 1.3
SMILES: CN1C(=O)[C@]2(N=C1N)c1cc(-c3cccnc3F)ccc1O[C@H]1CCOC[C@@H]12
